Experimental data as given in ChEMBL document CHEMBL4428073, “Design, Synthesis, and Bioactivation of O-Glycosylated Prodrugs of the Natural Nitric Oxide Precursor N(ω)-Hydroxy-l-arginine” (J Med Chem, 2016).
Values belong to the compound of their own block, whether it stands above or below them. Calls of active or inactive are those of the source. The rule behind the calls is not given here.

Assays:
[1] = Prodrug activation assessed as almond beta-glucosidase-mediated Nomega-hydroxy-L-arginine formation at 500 uM measured up to 150 mins by HPLC analysis; conditions: prunus dulcis, 2.5 h
Procedure, shortened: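 β-Glucosidase (recombinant, almond; 33 U/mL) pre-incubated 3 min at 37 °C in 50 mM triethanolamine pH 7.0. Reaction started with prodrug (500 µM). Aliquots at 0, 15, 45, 90 and 150 min quenched with equal volume ice-cold MeOH, then centrifuged. Supernatant analysed by o-phthalaldehyde/fluorescence HPLC. No-enzyme controls run alongside. Mean ± SD, n = 2-3.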

[2] = target: T1, Nitric oxide synthase, inducible (Mus musculus, UniProt P29477); assay: Prodrug activation in LPS-stimulated mouse […] cells assessed as iNOS-mediated Nomega-hydroxy-L-arginine formation by measuring increase in NO release at 1 mM incubated for 2.5 hrs by Hoechst 33342/DAF-FM-DA staining based fluorescence microscopic analysis; conditions: 1000 µM
T1 sequence (P29477 whole entry): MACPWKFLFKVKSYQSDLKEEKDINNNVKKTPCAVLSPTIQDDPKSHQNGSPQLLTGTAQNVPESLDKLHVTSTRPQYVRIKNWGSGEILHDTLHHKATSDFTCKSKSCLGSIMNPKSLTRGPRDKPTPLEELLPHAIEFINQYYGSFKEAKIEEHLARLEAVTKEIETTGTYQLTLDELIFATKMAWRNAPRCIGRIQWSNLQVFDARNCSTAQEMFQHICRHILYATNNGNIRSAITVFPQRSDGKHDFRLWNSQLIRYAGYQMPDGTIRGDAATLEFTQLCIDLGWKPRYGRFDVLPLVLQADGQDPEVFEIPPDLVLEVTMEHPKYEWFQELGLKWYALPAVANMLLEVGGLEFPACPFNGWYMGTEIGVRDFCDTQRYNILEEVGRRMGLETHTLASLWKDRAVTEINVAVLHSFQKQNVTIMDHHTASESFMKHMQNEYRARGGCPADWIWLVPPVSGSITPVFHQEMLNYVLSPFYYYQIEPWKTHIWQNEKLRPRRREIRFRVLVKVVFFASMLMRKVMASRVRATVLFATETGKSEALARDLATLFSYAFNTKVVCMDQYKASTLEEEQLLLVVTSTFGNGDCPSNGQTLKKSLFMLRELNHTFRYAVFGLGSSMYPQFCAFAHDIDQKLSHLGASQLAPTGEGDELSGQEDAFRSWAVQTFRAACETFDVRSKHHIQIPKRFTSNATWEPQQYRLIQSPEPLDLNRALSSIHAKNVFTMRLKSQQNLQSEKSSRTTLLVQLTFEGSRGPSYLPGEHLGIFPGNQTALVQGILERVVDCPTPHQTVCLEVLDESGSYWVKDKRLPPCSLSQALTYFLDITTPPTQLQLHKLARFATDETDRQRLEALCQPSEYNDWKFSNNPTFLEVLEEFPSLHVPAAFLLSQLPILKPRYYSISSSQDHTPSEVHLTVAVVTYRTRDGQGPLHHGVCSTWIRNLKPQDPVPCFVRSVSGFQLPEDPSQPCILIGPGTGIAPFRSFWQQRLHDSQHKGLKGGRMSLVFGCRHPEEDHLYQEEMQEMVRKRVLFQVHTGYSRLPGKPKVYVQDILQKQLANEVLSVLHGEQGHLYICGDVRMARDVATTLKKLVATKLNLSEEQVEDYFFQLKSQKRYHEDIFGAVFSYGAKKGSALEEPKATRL
Procedure, shortened: (§1)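 Washed into arginine/lysine-free DMEM with 2% FBS. Compound 1 mM final from DPBS++ stock, 150 min (L-NAME co-incubated where stated). Then 5 µM DAF-FM-DA plus 10 µM Hoechst 15 min. Six images per well, triplicate wells. Cell-normalized intensity minus DPBS++ control, scaled to reference substrate = 100%. Mean ± SEM.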

[3] = target: T1, Nitric oxide synthase, inducible; assay: Prodrug activation in LPS-stimulated mouse […] cells assessed as iNOS-mediated Nomega-hydroxy-L-arginine formation by measuring increase in NO release at 1 mM incubated for 2.5 hrs in presence of NOS inhibitor L-NAME by Hoechst 33342/DAF-FM-DA staining based fluorescence microscopic analysis; conditions: 1000 µM; procedure, shortened: as §1
[4] = Half life in 10 mM potassium phosphate buffer at 250 uM at pH 9 at 37 degC by HPLC analysis; assay type: physicochemical
Procedure, shortened: (§2)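 Half-life from incubations at 250 µM in 10 mM potassium phosphate buffer, 37 °C, pH 7.4 or 9.0. Sampling at 3, 6 and 24 h. HPLC of o-phthalaldehyde derivatives with fluorescence detection (ex 338 nm, em 425 nm).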

Beta-galactosidase = Beta-galactosidase (Escherichia coli, UniProt Q8VNN2); assay: Prodrug activation assessed as recombinant Escherichia coli beta-galactosidase-mediated Nomega-hydroxy-L-arginine formation at 500 uM measured up to 150 mins by HPLC analysis; conditions: 2.5 h
Chain of Beta-galactosidase (Q8VNN2 whole entry): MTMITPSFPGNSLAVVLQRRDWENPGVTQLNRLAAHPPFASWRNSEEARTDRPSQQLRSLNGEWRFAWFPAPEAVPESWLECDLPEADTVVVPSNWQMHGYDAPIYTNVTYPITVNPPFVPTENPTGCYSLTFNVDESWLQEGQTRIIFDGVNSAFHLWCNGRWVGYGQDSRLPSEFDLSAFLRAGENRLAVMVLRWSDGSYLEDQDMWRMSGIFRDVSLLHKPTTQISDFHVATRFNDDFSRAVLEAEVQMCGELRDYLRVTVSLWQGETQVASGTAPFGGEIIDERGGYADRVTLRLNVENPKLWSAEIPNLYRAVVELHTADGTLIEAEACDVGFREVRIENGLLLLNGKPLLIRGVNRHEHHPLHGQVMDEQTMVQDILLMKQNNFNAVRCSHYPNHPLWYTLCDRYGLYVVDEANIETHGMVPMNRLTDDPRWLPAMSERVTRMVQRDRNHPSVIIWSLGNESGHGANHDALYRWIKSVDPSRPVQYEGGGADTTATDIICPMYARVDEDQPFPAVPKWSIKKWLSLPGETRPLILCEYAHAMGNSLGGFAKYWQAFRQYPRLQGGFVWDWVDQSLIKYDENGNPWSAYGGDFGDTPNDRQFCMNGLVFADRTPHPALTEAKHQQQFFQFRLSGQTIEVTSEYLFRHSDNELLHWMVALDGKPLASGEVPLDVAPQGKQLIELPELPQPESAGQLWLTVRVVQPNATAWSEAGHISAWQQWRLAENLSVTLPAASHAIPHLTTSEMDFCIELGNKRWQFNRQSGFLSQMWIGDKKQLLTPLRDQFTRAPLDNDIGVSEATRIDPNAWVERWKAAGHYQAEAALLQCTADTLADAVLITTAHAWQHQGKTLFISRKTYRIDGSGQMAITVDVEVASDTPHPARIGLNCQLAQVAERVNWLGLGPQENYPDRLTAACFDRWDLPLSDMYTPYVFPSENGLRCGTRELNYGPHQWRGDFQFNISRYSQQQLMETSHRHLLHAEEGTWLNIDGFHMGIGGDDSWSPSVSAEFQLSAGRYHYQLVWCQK
Procedure, shortened: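 Recombinant E. coli β-galactosidase (25 U/mL) pre-incubated 3 min at 37 °C in 50 mM triethanolamine pH 7.0, then prodrug added at 500 µM. Samples at 0, 15, 45, 90 and 150 min stopped with ice-cold MeOH, centrifuged and analysed by o-phthalaldehyde/fluorescence HPLC. No-enzyme controls included.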

[5] = Half life in 10 mM potassium phosphate buffer at 250 uM at pH 7.4 at 37 degC by HPLC analysis; assay type: physicochemical; procedure, shortened: as §2
[6] = Chemical stability in 10 mM potassium phosphate buffer at 250 uM at pH 2 incubated up to 24 hrs at 37 degC by HPLC analysis; assay type: physicochemical; conditions: pH 2, 24 h
Procedure, shortened: (§3)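 Compound at 250 µM in 10 mM potassium phosphate buffer at pH 2.0, 7.4 or 9.0, 37 °C. Samples taken at 3, 6 and 24 h, diluted 1:1 with 100 mM potassium phosphate pH 7.4. Analysed by HPLC after o-phthalaldehyde derivatization: RP18 column at 37 °C, fluorescence detection (ex 338 nm, em 425 nm).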

[7] = Chemical stability in 10 mM potassium phosphate buffer at 250 uM at pH 7.4 incubated up to 24 hrs at 37 degC by HPLC analysis; assay type: physicochemical; conditions: pH 7.4, 24 h; procedure, shortened: as §3
[8] = Chemical stability in 10 mM potassium phosphate buffer at 250 uM at pH 9 incubated up to 24 hrs at 37 degC by HPLC analysis; assay type: physicochemical; conditions: pH 9, 24 h; procedure, shortened: as §3
[9] = Prodrug activation assessed as porcine liver carboxylesterase/recombinant Escherichia coli beta-galactosidase-mediated Nomega-hydroxy-L-arginine formation by measuring NO release at 500 uM preincubated for 150 mins followed by recombinant mouse iNOS and NADPH addition incubated for 30 mins followed by LDH and sodium pyruvate addition measured after 15 mins by Griess assay; conditions: 0.5 h
[10] = target: T2, Nitric oxide synthase, inducible (Mus musculus) (UniProt P29477); assay: Substrate activity at iNOS in LPS-stimulated mouse […] cells assessed as increase in NO release at 1 mM incubated for 2.5 hrs by Hoechst 33342/DAF-FM-DA staining based fluorescence microscopic analysis; procedure, shortened: as §1
T2 sequence (whole entry): T1 sequence (P29477 whole entry)

J774.A1 [11] = assay: Toxicity in mouse […] cells assessed as induction of apoptosis up to 1 mM after 2.5 hrs by Hoechst 33342/DAPI/GFP staining based fluorescence microscopic analysis; assay type: cell-based; conditions: j774.a1, 2.5 h
Procedure, shortened: (§4)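 Stained with Hoechst 33342 and DAF-FM-DA, then imaged by automated fluorescence microscopy (about 1000 cells per well). Cell shape, blebbing, apoptosis and cell numbers judged against DPBS++ vehicle controls.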

J774.A1 [12] = assay: Toxicity in mouse […] cells assessed as changes in cell shape up to 1 mM after 2.5 hrs by Hoechst 33342/DAPI/GFP staining based fluorescence microscopic analysis; conditions: j774.a1, 2.5 h; procedure, shortened: as §4
[13] = target: T2, Nitric oxide synthase, inducible (Mus musculus); assay: Substrate activity at recombinant mouse iNOS assessed as increase in NO release incubated for 30 mins in presence of NADPH followed by LDH and sodium pyruvate addition measured after 15 mins by Griess assay
J774.A1 [14] = assay: Toxicity in mouse […] cells assessed as reduction in cell proliferation up to 1 mM after 2.5 hrs by Hoechst 33342/DAF-FM-DA staining based fluorescence microscopic analysis; conditions: j774.a1, 2.5 h; procedure, shortened: as §4
J774.A1 [15] = assay: Toxicity in mouse […] cells assessed as appearance of cell blebbing up to 1 mM after 2.5 hrs by Hoechst 33342/DAPI/GFP staining based fluorescence microscopic analysis; conditions: j774.a1, 2.5 h; procedure, shortened: as §4
Liver carboxylesterase = target: T3, Liver carboxylesterase (Sus scrofa, UniProt Q29550); assay: Prodrug activation assessed as porcine liver carboxylesterase-mediated Sodium Nomega-(beta-D-Galactopyranos-1-yloxy)-L-arginine formation at 500 uM measured up to 150 mins by HPLC analysis; conditions: pig, 2.5 h
T3 sequence (Q29550 whole entry): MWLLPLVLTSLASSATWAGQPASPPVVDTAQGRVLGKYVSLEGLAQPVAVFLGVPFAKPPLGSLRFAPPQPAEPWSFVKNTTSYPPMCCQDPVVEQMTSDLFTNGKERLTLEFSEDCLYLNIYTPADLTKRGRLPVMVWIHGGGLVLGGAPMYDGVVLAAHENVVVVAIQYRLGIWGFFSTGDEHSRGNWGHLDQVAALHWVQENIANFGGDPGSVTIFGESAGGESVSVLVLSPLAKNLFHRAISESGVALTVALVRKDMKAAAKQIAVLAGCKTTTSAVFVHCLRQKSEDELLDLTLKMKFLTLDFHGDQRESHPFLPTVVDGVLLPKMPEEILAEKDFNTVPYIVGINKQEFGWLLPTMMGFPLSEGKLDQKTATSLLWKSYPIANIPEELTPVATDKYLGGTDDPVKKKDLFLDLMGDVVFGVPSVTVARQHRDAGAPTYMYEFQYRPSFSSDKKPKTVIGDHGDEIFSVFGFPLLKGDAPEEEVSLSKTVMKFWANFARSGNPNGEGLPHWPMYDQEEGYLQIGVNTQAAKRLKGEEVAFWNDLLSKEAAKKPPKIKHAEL
Procedure, shortened: (§5)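 Porcine liver carboxylesterase (133 U/mL) plus β-galactosidase (33 U/mL) pre-incubated 3 min at 37 °C in 50 mM triethanolamine pH 7.0. Started with prodrug at 500 µM. Samples at 0–150 min quenched with cold MeOH, centrifuged and analysed by o-phthalaldehyde/fluorescence HPLC. No-enzyme controls included.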

[16] = Prodrug activation assessed as porcine liver carboxylesterase/beta-galactosidase-mediated Nomega-hydroxy-L-arginine formation at 500 uM measured up to 150 mins by HPLC analysis; design: species or system Sus scrofa; conditions: pig, 2.5 h; procedure, shortened: as §5

Structure (SMILES): CC(=O)OC[C@H]1O[C@@H](O/N=C(\N)NCCC[C@H](N)C(=O)O)[C@H](OC(C)=O)[C@@H](OC(C)=O)[C@H]1OC(C)=O.Cl.Cl
half-life at 250 µM [4]: > 24 h | Drug metabolism [2]: Metabolite_Notdetected | Drug metabolism (Beta-galactosidase): Metabolite_Notdetected | half-life at 250 µM [5]: > 24 h

Structure (SMILES): CCOC(=O)[C@@H](N)CCCN/C(N)=N/O[C@@H]1O[C@H](CO)[C@@H](O)[C@H](O)[C@H]1O.Cl.Cl
Drug metabolism [2]: Metabolite_Detected | Drug metabolism [3]: Metabolite_Notdetected

Structure (SMILES): CCOC(=O)[C@@H](N)CCCN/C(N)=N/O[C@@H]1O[C@H](COC(C)=O)[C@@H](OC(C)=O)[C@H](OC(C)=O)[C@H]1OC(C)=O.Cl.Cl
Drug metabolism [2]: Metabolite_Detected | Drug metabolism [3]: Metabolite_Notdetected

Structure (SMILES): N=C(NO)NCCC[C@H](N)C(=O)O
Activity [10]: Active | Activity (J774.A1 [11]): Non-Toxic | Activity (J774.A1 [12]): Non-Toxic | Activity [13]: Active | Activity (J774.A1 [14]): Non-Toxic | Activity (J774.A1 [15]): Non-Toxic

Structure (SMILES): CC(=O)OC[C@H]1O[C@@H](O/N=C(\N)NCCC[C@H](N)C(=O)O)[C@H](OC(C)=O)[C@@H](OC(C)=O)[C@@H]1OC(C)=O.Cl.Cl
Drug metabolism [1]: Metabolite_Detected | Drug metabolism [2]: Metabolite_Detected | Drug metabolism [3]: Metabolite_Notdetected

Structure (SMILES): CCOC(=O)[C@@H](N)CCCN/C(N)=N/O[C@@H]1O[C@H](COC(C)=O)[C@H](OC(C)=O)[C@H](OC(C)=O)[C@H]1OC(C)=O.Cl.Cl
Drug metabolism [3]: Metabolite_Notdetected

The next lines start with the values.

Drug metabolism [1]: Metabolite_Detected | Drug metabolism [2]: Metabolite_Detected | Drug metabolism [3]: Metabolite_Notdetected
Structure (SMILES): N/C(=N\O[C@@H]1O[C@H](CO)[C@@H](O)[C@H](O)[C@H]1O)NCCC[C@H](N)C(=O)[O-].[Na+]

Drug metabolism [1]: Metabolite_Detected | Stability [6]: Stable | Drug metabolism [2]: Metabolite_Notdetected | Stability [7]: Stable | Drug metabolism (Beta-galactosidase): Metabolite_Detected | Stability [8]: Stable | Drug metabolism [9]: Metabolite_Detected
Structure (SMILES): N/C(=N\O[C@@H]1O[C@H](CO)[C@H](O)[C@H](O)[C@H]1O)NCCC[C@H](N)C(=O)[O-].[Na+]

Drug metabolism (Liver carboxylesterase): Metabolite_Detected | half-life at 250 µM [4]: 10 to 12 h | Drug metabolism [2]: Metabolite_Notdetected | half-life at 250 µM [5]: 10 to 12 h | Drug metabolism [16]: Metabolite_Detected | Drug metabolism [9]: Metabolite_Detected
Structure (SMILES): CCOC(=O)[C@@H](N)CCCN/C(N)=N/O[C@@H]1O[C@H](CO)[C@H](O)[C@H](O)[C@H]1O.Cl.Cl
